From PubChem BioAssay
CHT block = inhibitors of human choline transporter CHT | CHT-expressing cells, membrane potential dye, choline response; active compounds read low | B-score at 10 µM | actives 0.86% (n = 310,000) | AID 488975, 2010 | High affinity choline transporter 1 (Homo sapiens), Q9GZV3;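 active = B-score over 3 SD under the library average, and starting fluorescence ratio not unusually high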;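 note: choline stimulus applied at its EC90 after an EC20 pre-addition; B-score computed on integrated fluorescence ratio after choline addition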
Lipid droplet = inhibitors of hepatocyte lipid droplet formation, primary screen, imaging, high-throughput imaging, BODIPY stain | AID 1656, 2009 | AML12 mouse hepatocytes, oleate lipid droplets | inhibition, % at 6.5 µM | actives 0.4% (n = 240,000);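 active = lipid droplet intensity inhibited by at least 50%, with more than 500 cells counted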
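Assay system: AML12 hepatocytes (mouse); Probe or stimulus: oleic acid at 100 µM to induce lipid droplet formation; Dosing: compound at 6.5 µM only; Schedule: compound with oleate, overnight; Detection: fluorescence imaging, 20x objective, two fields per well; Measure: % inhibition of lipid droplet signal.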
HSF1 activator = HSF-1 activators, primary screen, NIH3T3-HGL cells, MG132 stress, luminescence, single point. NIH3T3-HGL HSF-1 luciferase reporter, 8 h; 100% = twice DMSO control signal. actives 1.7% (n = 300,000). activation, % at 9 µM;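 active = mean replicate activation of at least 50% with a set share of replicates each reaching 50%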
HSF1 inh = HSF1 inhibitors in luciferase reporter cells, primary screen, cell-based, NIH3T3, luminescence. NIH3T3-HGL HSE-luciferase, MG132-induced, luminescence 8 h; active compounds read low. AID 2098, 2009. actives 0.77% (n = 300,000). activity change, negative = inhibition, % at 7.5 µM (by protocol);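 active = more than half of replicate wells show activity change below -50%, luminescence cut by over half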;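 note: luciferase reports HSF-1 transcriptional activity via heat shock element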
CHT allo act = CHT positive allosteric modulators, primary screen, cell-based, membrane potential dye, choline EC20; High affinity choline transporter 1 (Homo sapiens), Q9GZV3; CHT-expressing cells; active compounds read high; LV-AA mutant CHT in HEK293 cells; B-score at 10 µM; actives 0.49% (n = 310,000);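 active = initial fluorescence not abnormally high and integrated response B-score, plate-corrected, over 3 SD above library mean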
PHOSPHO1 inh = PubChem AID 1565. recombinant PHOSPHO1, absorbance phosphatase assay. Phosphoethanolamine/phosphocholine phosphatase (Homo sapiens), Q8TCT1. actives 1.1% (n = 290,000). inhibition, % at 13.3 µM; in the data active = inhibition above about 60%
Target sequence (Q8TCT1 whole entry, looked up): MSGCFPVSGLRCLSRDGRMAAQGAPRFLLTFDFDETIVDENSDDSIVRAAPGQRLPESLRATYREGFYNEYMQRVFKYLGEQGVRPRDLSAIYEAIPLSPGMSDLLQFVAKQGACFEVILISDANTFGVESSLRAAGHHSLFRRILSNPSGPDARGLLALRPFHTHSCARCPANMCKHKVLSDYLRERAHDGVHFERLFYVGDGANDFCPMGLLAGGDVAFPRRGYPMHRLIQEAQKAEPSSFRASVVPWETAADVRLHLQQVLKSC
Each line names hits and unclear results; the compound was inactive in the other large screens; ! = not active in a repeat. Rows were chosen to be rich in hits. Some 4.9% of all compounds tested hit in one or more screens of this group.

CCC1(c2ccccc2)NC(=O)N(CC(=O)NCc2ccc(F)cc2)C1=O (stereo not given)	none
CCc1nn2c(NCCCO)cc(C)nc2c1-c1ccc(F)cc1	none
CCOC(=O)c1nnn(CC(=O)N2N=C(c3cccc4ccccc34)CC2c2ccccc2)c1C(=O)OCC (stereo not given)	none
O=[N+]([O-])c1c(Nc2ccccc2O)cc(N2CCOCC2)c2nonc12	none
Cc1cc(N2CCN(C)CC2)nc2ccc(NC(=S)NCc3cccs3)cc12	none
Cc1ccccc1-c1nnc(SCC#N)o1	none
Cc1oc(-c2ccc(Cl)cc2)cc1C(=O)/C(C#N)=C/Nc1cccc(OC(F)(F)F)c1	none
Cc1cc(C)n(-c2ccc(NC(=O)C3CCCCN3C(=O)c3ccoc3C)cc2)n1 (stereo not given)	HSF1 inh -70
COc1c(OC(C)=O)ccc(/C=C/c2ccc3cccc(OCc4ccccc4)c3n2)c1[N+](=O)[O-]	HSF1 activator 61
Oc1cccc(Nc2c3ccccc3nc3ccccc23)c1	PHOSPHO1 inh 61
Cc1ccc(S(=O)(=O)NCC2CCC(C(=O)NCc3cccnc3)CC2)cc1 (stereo not given)	none
O=C(NC(=S)Nc1nc2ccc(F)cc2s1)c1ccco1	HSF1 activator 89
Cc1ccc([N+](=O)[O-])cc1N=Nc1c(-c2ccc([N+](=O)[O-])cc2)[nH]n(C(N)=S)c1=O	HSF1 activator 56 (no result: CHT block, CHT allo act)
Cc1nn(CC(=O)Nc2cccnc2)c(=O)c2ccccc12	PHOSPHO1 inh 63
CCOC(=O)c1ccc2nc(NC(=O)c3ccco3)sc2c1	HSF1 activator 69
CN(C)c1ccc(C(=O)n2nnc3ccccc32)cc1	HSF1 activator 56
CCc1ccc(CN2CCC(C(=O)Nc3ccc(-n4nc(C)cc4C)cc3)CC2)o1	none
Cc1ccc(C(=O)O/N=C(\N)c2ccccn2)cc1	HSF1 inh -80.6
COc1ccc(/C=N/N(CCC(=O)NC(C)(C)C)C2=NS(=O)(=O)c3ccccc32)cc1	none
COCCCNC(=O)CC(NS(=O)(=O)c1ccc(C)cc1)c1ccc(OC)cc1 (stereo not given)	HSF1 inh -77
O=C(COc1ccc(F)cc1)c1ccc2c(c1)CCCC2	HSF1 activator 78 (no result: Lipid droplet, PHOSPHO1 inh)
Cc1nc(NC(=S)NC(=O)c2ccco2)sc1C(=O)N(C)C	none
COc1ccccc1/C=C/C(=O)c1cc(Br)ccc1OC(=O)c1ccco1	HSF1 activator 103 (no result: Lipid droplet, PHOSPHO1 inh)
C=C1SC(=Nc2c(C)cc(C)cc2C)N(C(=O)c2sc3ccccc3c2Cl)C12CCCCC2	none
CSc1cccc(NC(=S)N2CCC(N(C)C3CCCC3)CC2)c1	HSF1 inh -72.6
[O-]/[N+](=C\C=C\c1ccccc1)c1ccccc1	HSF1 activator 62.3
COc1ccc2oc(C(=O)NC3CCCCC3)c(C)c2c1	HSF1 activator 61
COc1cccc(C2=NOC(C(=O)NCc3ccccn3)C2)c1 (stereo not given)	PHOSPHO1 inh 60 (no result: Lipid droplet)
COc1c(C=O)cc2c3c1CCCN3CCC2	none
Cc1oc(-c2ccccc2F)nc1CS(=O)(=O)CC(=O)NCCCN1CCN(C)CC1	HSF1 activator 147.9
COc1ccc(-c2csc(COC(=O)C(C)(C)C)n2)cc1	none
O=[N+]([O-])C1=CC=C2C(=NC3(CCCCC3)N2O)C1=NCCO	none (no result: Lipid droplet)
O=C(NCC1CCCO1)C(=O)NCC1CCCN1S(=O)(=O)c1ccccc1 (stereo not given)	none (no result: Lipid droplet, PHOSPHO1 inh)
CNC(=O)/C(C#N)=C/c1c(N2CCN(c3cccc(Cl)c3)CC2)nc2c(C)cccn2c1=O	none
CC(C)(C)NC(=O)CSc1nccn1Cc1ccccc1	none (no result: Lipid droplet)
COc1cc2ccccc2cc1C(=O)Nc1ccccc1Cl	HSF1 activator 92.6
